# Key:
# Pseudomonas aeruginosa [1] = experiment: Antibacterial activity against wild type Pseudomonas aeruginosa assessed as inhibition of bacterial growth; assay type: functional, organism-based
# Acinetobacter baumannii [2] = experiment: Antibacterial activity against recombinant OM pore producing Acinetobacter baumannii assessed as inhibition of bacterial growth; assay type: functional, organism-based
# Pseudomonas aeruginosa [3] = experiment: Antibacterial activity against efflux pump lacking/recombinant OM pore producing Pseudomonas aeruginosa assessed as inhibition of bacterial growth; assay type: functional, organism-based
# Escherichia coli [4] = experiment: Antibacterial activity against efflux pump lacking/recombinant OM pore producing Escherichia coli incubated for 24 hrs by twofold serial dilution method; assay type: functional
# Procedure, shortened: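 E. coli efflux-knockout/hyperporinated strain grown in M9 medium with 50 mM MOPS (pH 7.2) and 0.2% xylose. OM pore induced with 0.1% arabinose. Compounds come from 10 mM DMSO stocks and are twofold serially diluted in 96-well plates.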
# Acinetobacter baumannii [5] = experiment: Antibacterial activity against multidrug resistant Acinetobacter baumannii Ab5075 assessed as inhibition of bacterial growth incubated for 24 hrs in M9-MOPS medium by twofold serial dilution method; assay type: functional
# Acinetobacter baumannii [6] = experiment: Antibacterial activity against efflux pump lacking/recombinant OM pore producing Acinetobacter baumannii assessed as inhibition of bacterial growth; assay type: functional, organism-based
# Pseudomonas aeruginosa [7] = experiment: Antibacterial activity against multidrug resistant Pseudomonas aeruginosa BAA 2109 assessed as inhibition of bacterial growth incubated for 24 hrs in […] medium by twofold serial dilution method; assay type: functional
# Klebsiella pneumoniae [8] = experiment: Antibacterial activity against multidrug resistant Klebsiella pneumoniae ATCC43816 assessed as inhibition of bacterial growth incubated for 24 hrs in MHI medium by twofold serial dilution method; assay type: functional
# Klebsiella aerogenes [9] = experiment: Antibacterial activity against multidrug resistant Klebsiella aerogenes ATCC13048 assessed as inhibition of bacterial growth incubated for 24 hrs in M9-MOPS medium by twofold serial dilution method; assay type: functional
# Acinetobacter baumannii [10] = experiment: Antibacterial activity against multidrug resistant Acinetobacter baumannii AYE assessed as inhibition of bacterial growth incubated for 24 hrs in M9-MOPS medium by twofold serial dilution method; assay type: functional
# Acinetobacter baumannii [11] = experiment: Antibacterial activity against efflux pump lacking Acinetobacter baumannii assessed as inhibition of bacterial growth; assay type: functional, organism-based
# Acinetobacter baumannii [12] = experiment: Antibacterial activity against multidrug resistant Acinetobacter baumannii AYE assessed as inhibition of bacterial growth incubated for 24 hrs in MHI medium by twofold serial dilution method; assay type: functional
# Escherichia coli [13] = experiment: Antibacterial activity against efflux pump lacking Escherichia coli assessed as inhibition of bacterial growth; assay type: functional, organism-based
# Klebsiella pneumoniae [14] = experiment: Antibacterial activity against multidrug resistant Klebsiella pneumoniae ATCC43816 assessed as inhibition of bacterial growth incubated for 24 hrs in M9-MOPS medium by twofold serial dilution method; assay type: functional
# Escherichia coli [15] = experiment: Antibacterial activity against Escherichia coli SQ110 DTC C2610A incubated for 24 hrs by twofold serial dilution method; assay type: functional
# Procedure, shortened: (§1)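 E. coli SQDTC (TolC-deficient, single rRNA operon) carrying LZD-resistant 23S rRNA substitutions. Compounds come from 10 mM DMSO stocks and are twofold serially diluted in 96-well plates.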
# Escherichia coli [16] = experiment: Antibacterial activity against Escherichia coli SQ110 DTC incubated for 24 hrs by twofold serial dilution method; assay type: functional
# Procedure, shortened: (§2)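 MICs by twofold serial dilution in 96-well plates from 10 mM DMSO stocks. Cultures grown in the indicated media; for E. coli, A. baumannii and P. aeruginosa, inducers were 0.1% arabinose, 1% arabinose and 0.1 mM IPTG respectively.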
# Pseudomonas aeruginosa [17] = experiment: Antibacterial activity against efflux pump lacking/recombinant OM pore producing Pseudomonas aeruginosa incubated for 24 hrs by twofold serial dilution method; assay type: functional; procedure, shortened: as §2
# Pseudomonas aeruginosa [18] = experiment: Antibacterial activity against recombinant OM pore producing Pseudomonas aeruginosa assessed as inhibition of bacterial growth; assay type: functional, organism-based
# Escherichia coli [19] = experiment: Antibacterial activity against wild type Escherichia coli assessed as inhibition of bacterial growth; assay type: functional, organism-based
# Acinetobacter baumannii [20] = experiment: Antibacterial activity against efflux pump lacking/recombinant OM pore producing Acinetobacter baumannii incubated for 24 hrs by twofold serial dilution method; assay type: functional; procedure, shortened: as §2
# Klebsiella pneumoniae [21] = experiment: Antibacterial activity against multidrug resistant Klebsiella pneumoniae ATCC13883 assessed as inhibition of bacterial growth incubated for 24 hrs in M9-MOPS medium by twofold serial dilution method; assay type: functional
# Pseudomonas aeruginosa [22] = experiment: Antibacterial activity against multidrug resistant Pseudomonas aeruginosa BAA 2108 assessed as inhibition of bacterial growth incubated for 24 hrs in MHI medium by twofold serial dilution method; assay type: functional
# Pseudomonas aeruginosa [23] = experiment: Antibacterial activity against multidrug resistant Pseudomonas aeruginosa BAA 2109 assessed as inhibition of bacterial growth incubated for 24 hrs in MHI medium by twofold serial dilution method; assay type: functional
# Escherichia coli [24] = experiment: Antibacterial activity against Escherichia coli SQ110 DTC G2032A incubated for 24 hrs by twofold serial dilution method; assay type: functional; procedure, shortened: as §1
# Pseudomonas aeruginosa [25] = experiment: Antibacterial activity against efflux pump lacking Pseudomonas aeruginosa assessed as inhibition of bacterial growth; assay type: functional, organism-based
# Klebsiella pneumoniae [26] = experiment: Antibacterial activity against multidrug resistant Klebsiella pneumoniae ATCC13883 assessed as inhibition of bacterial growth incubated for 24 hrs in MHI medium by twofold serial dilution method; assay type: functional
# Staphylococcus aureus = experiment: Antibacterial activity against Staphylococcus aureus ATCC 25923 incubated for 24 hrs by twofold serial dilution method; assay type: functional; procedure, shortened: as §2
# Escherichia coli [27] = experiment: Antibacterial activity against efflux pump lacking/recombinant OM pore producing Escherichia coli assessed as inhibition of bacterial growth; assay type: functional, organism-based
# Pseudomonas aeruginosa [28] = experiment: Antibacterial activity against multidrug resistant Pseudomonas aeruginosa BAA 2108 assessed as inhibition of bacterial growth incubated for 24 hrs in M9-MOPS medium by twofold serial dilution method; assay type: functional
# Acinetobacter baumannii [29] = experiment: Antibacterial activity against multidrug resistant Acinetobacter baumannii Ab5075 assessed as inhibition of bacterial growth incubated for 24 hrs in MHI medium by twofold serial dilution method; assay type: functional
# Klebsiella aerogenes [30] = experiment: Antibacterial activity against multidrug resistant Klebsiella […] assessed as inhibition of bacterial growth incubated for 24 hrs in MHI medium by twofold serial dilution method; assay type: functional
# Escherichia coli [31] = experiment: Antibacterial activity against recombinant OM pore producing Escherichia coli assessed as inhibition of bacterial growth; assay type: functional, organism-based
# Acinetobacter baumannii [32] = experiment: Antibacterial activity against wild type Acinetobacter baumannii assessed as inhibition of bacterial growth; assay type: functional, organism-based
# Escherichia coli [33] = experiment: Antibacterial activity against Escherichia coli SQ110 incubated for 24 hrs by twofold serial dilution method; assay type: functional; procedure, shortened: as §2
# Pseudomonas aeruginosa [34] = experiment: Selectivity ratio of IC50 for efflux pump lacking Pseudomonas aeruginosa to IC50 for efflux pump lacking/OM pore producing Pseudomonas aeruginosa; assay type: functional
# Procedure, shortened: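 OM impact ratio (E/PE) is the M9-MOPS growth IC50 in the efflux-lacking strain divided by that in the efflux-lacking/pore-producing strain.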
# Klebsiella pneumoniae [35] = experiment: Antibacterial activity against multidrug resistant Klebsiella pneumoniae ATCC43816 assessed as inhibition of bacterial growth incubated for 24 hrs in MHI medium by twofold serial dilution method; settings: ATCC43816, 24 h
# Pseudomonas aeruginosa [36] = experiment: Selectivity ratio of IC50 for OM pore producing Pseudomonas aeruginosa to IC50 for efflux pump lacking/OM pore producing Pseudomonas aeruginosa; assay type: functional
# Procedure, shortened: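 Efflux impact ratio (P/PE) is the M9-MOPS growth IC50 in the pore-producing strain divided by that in the efflux-lacking/pore-producing strain.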
Structure (SMILES),IC50 (Pseudomonas aeruginosa [1]) [µM],IC50 (Acinetobacter baumannii [2]) [µM],IC50 (Pseudomonas aeruginosa [3]) [nM],MIC (Escherichia coli [4]) [µM],MIC (Acinetobacter baumannii [5]) [µM],IC50 (Acinetobacter baumannii [6]) [nM],MIC (Pseudomonas aeruginosa [7]) [µM],MIC (Klebsiella pneumoniae [8]) [µM],MIC (Klebsiella aerogenes [9]) [µM],MIC (Acinetobacter baumannii [10]) [µM],IC50 (Acinetobacter baumannii [11]) [µM],MIC (Acinetobacter baumannii [12]) [µM],IC50 (Escherichia coli [13]) [µM],MIC (Klebsiella pneumoniae [14]) [µM],MIC (Escherichia coli [15]) [µM],MIC (Escherichia coli [16]) [µM],MIC (Pseudomonas aeruginosa [17]) [µM],IC50 (Pseudomonas aeruginosa [18]) [µM],IC50 (Escherichia coli [19]) [µM],MIC (Acinetobacter baumannii [20]) [µM],other results
O=C1O[C@@H](CO)CN1c1ccc(-c2ccncc2)c(F)c1,44.2,16.5,2900,6.25,100,1400,> 200,> 200,200,100,1.4,> 200,0.8,200,6.25,6.25,3.12,48.2,44.3,6.25,MIC (Klebsiella pneumoniae [21]): 100 µM; MIC (Pseudomonas aeruginosa [22]): ≥ 200 µM; MIC (Pseudomonas aeruginosa [23]): > 200 µM; MIC (Escherichia coli [24]): 25 µM; IC50 (Pseudomonas aeruginosa [25]): 8.1 µM; MIC (Klebsiella pneumoniae [26]): 200 µM; MIC (Staphylococcus aureus): 1.56 µM; IC50 (Escherichia coli [27]): 1.3 µM; MIC (Pseudomonas aeruginosa [28]): ≥ 200 µM; MIC (Acinetobacter baumannii [29]): > 200 µM; MIC (Klebsiella aerogenes [30]): 200 µM; IC50 (Escherichia coli [31]): 5.6 µM; IC50 (Acinetobacter baumannii [32]): 16.5 µM; MIC (Escherichia coli [33]): > 100 µM
CC(=O)NC[C@H]1CN(c2ccc(N3CCOCC3)c(F)c2)C(=O)O1 [LINEZOLID],> 100,9.2,1700,25,≥ 200,4000,> 200,> 200,> 200,200,4.9,> 200,8.7,> 200,50,25,12.5,19.8,> 100,25,Ratio IC50 (Pseudomonas aeruginosa [34]): 15; MIC (Klebsiella pneumoniae [35]): > 200 µM; MIC (Klebsiella pneumoniae [21]): ≥ 200 µM; MIC (Pseudomonas aeruginosa [22]): > 200 µM; MIC (Pseudomonas aeruginosa [23]): > 200 µM; Ratio IC50 (Pseudomonas aeruginosa [36]): 12; MIC (Escherichia coli [24]): > 100 µM; IC50 (Pseudomonas aeruginosa [25]): 24.7 µM; MIC (Klebsiella pneumoniae [26]): > 200 µM; MIC (Staphylococcus aureus): 6.25 µM; IC50 (Escherichia coli [27]): 9.3 µM; MIC (Pseudomonas aeruginosa [28]): > 200 µM; MIC (Acinetobacter baumannii [29]): > 200 µM; IC50 (Escherichia coli [31]): 18 µM; IC50 (Acinetobacter baumannii [32]): 33.4 µM; MIC (Escherichia coli [33]): > 100 µM

# From ChEMBL document CHEMBL5104202, “Structure-Uptake Relationship Studies of Oxazolidinones in Gram-Negative ESKAPE Pathogens” (J Med Chem, 2022)
